Our source for the No. of mice, solubility and ILS values is ChEMBL document CHEMBL1128599, “Nucleoside conjugates. 14. Synthesis and antitumor activity of 1-beta-D-arabinofuranosylcytosine conjugates of ether lipids with improved water solubility” (J Med Chem, 1995).

Values joined by “and” are separate entries in the source; they are usually repeats but may differ in a detail not shown here. Equal values may be shown once. Bounds are passed on as bounds.

Series [1] deals with Mus musculus. In words: Number of mice (out of 6 mice) survived after treatment with 150 mg/kg/day of compound on 1, 5, 9 day treatment schedule for 45 days. The series is classed as functional. An outline of the steps:
(§1)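 Groups of 6 male DBA/2Ros mice (20–29 g) were inoculated ip on day 0 with 1 × 10⁶ L1210 cells. Conjugate was given ip as a shaken or sonicated aqueous solution from day 1, over a wide dose range. Optimal-dose results are reported as ILS = (T/C − 1) × 100 from median survival, or as 45-day survivors.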

Series [2] in a line: Solubility in water determined by UV absorption at 272 nm. Format: physicochemical. The settings on record: read-out: S.
Series [3] relates to Mus musculus. In words: Number of mice (out of 6 mice) survived after treatment with 200 mg/kg/day of compound on a 1 day treatment schedule for 45 days. The series is classed as functional. An outline of the steps:
as §1

Series [4] has as its system Mus musculus. The experiment in a line: Antitumor activity at 200 mg/kg/day on a 1 day treatment schedule, qd against L1210 infected mice was expressed as increase in life span (ILS). The series is classed as functional. Particulars: L1210, 24 h. An outline of the steps:
as §1

The subject of series [5] is Mus musculus. The experiment in a line: Antitumor activity at 200 mg/kg/day on a 1,7 day treatment schedule, qd against L1210 infected mice was expressed as increase in life span (ILS). Format: functional. The procedure, abridged:
as §1

Series [6] has as its system Mus musculus. In words: Antitumor activity at 150 mg/kg/day on 1, 5, 9 day treatment schedule, qd against L1210 infected mice was expressed as increase in life span (ILS). The settings on record: L1210, 216 h. The series is classed as functional. An outline of the steps:
as §1

Series [7] deals with Mus musculus. The experiment in a line: Number of mice (out of 6 mice) survived after treatment with 200 mg/kg/day of compound on a 1,7 day treatment schedule for 45 days. Format: functional. An outline of the steps:
as §1

Series [8] deals with Mus musculus. In words: Number of mice (out of 6 mice) survived after treatment with 300 mg/kg/day of compound on a 1 day by shaking method treatment schedule for 45 days. The series is classed as functional. The procedure, abridged: (§2)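 Male DBA/2Ros mice (20–29 g, groups of 6) got 1 × 10⁶ L1210 leukemia cells ip on day 0. Ip treatment started day 1. Conjugate was shaken in sterile water for 2 h at room temperature, then 0.22 μm filtered. Mice were observed 45 days. Read-outs were median survival T/C with ILS = (T/C − 1) × 100, or 45-day survivors.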

In series [9] the test system is Mus musculus. In words: Number of mice (out of 6 mice) survived after treatment with 300 mg/kg/day of compound on a 1 day by sonication method treatment schedule for 45 days. Format: functional. The procedure, abridged:
(§3)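 L1210 cells (1 × 10⁶) were inoculated ip into male DBA/2Ros mice (20–29 g, 6 per group) on day 0. Ip dosing began day 1. Conjugate in water suspension was sonicated 2 min (20–60 °C), then 0.22 μm filtered. Over a 45-day observation, read-outs were median survival T/C, ILS = (T/C − 1) × 100, or number alive at day 45.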

Series [10] relates to Mus musculus. The experiment in a line: Antitumor activity at 300 mg/kg/day on a 1 day treatment schedule, qd against L1210 infected mice by shaking method was expressed as increase in life span (ILS). The series is classed as functional. The settings on record: L1210, 24 h. An outline of the steps: as §2
Series [11] has as its system Mus musculus. The experiment in a line: Number of mice (out of 6 mice) survived after treatment with 150 mg/kg/day of compound on 1, 5, 9 day by sonication method treatment schedule for 45 days. Format: functional. The procedure, abridged: as §3
In series [12] the test system is Mus musculus. The experiment in a line: Antitumor activity at 150 mg/kg/day on 1, 5, 9 day treatment schedule, qd against L1210 infected mice by shaking method was expressed as increase in life span (ILS). The series is classed as functional. The settings on record: L1210, 216 h. The procedure, abridged:
as §2

Series [13] concerns Mus musculus. In words: Antitumor activity at 300 mg/kg/day on a 1 day treatment schedule, qd against L1210 infected mice by sonication method was expressed as increase in life span (ILS). The series is classed as functional. Particulars: L1210, 24 h. The procedure, abridged: as §3
The test system of series [14] is Mus musculus. In words: Antitumor activity at 150 mg/kg/day on 1, 5, 9 day treatment schedule, qd against L1210 infected mice by sonication method was expressed as increase in life span (ILS). The series is classed as functional. Particulars: L1210, 216 h. The procedure, abridged:
as §3

Series [15] relates to Mus musculus. The experiment in a line: Number of mice (out of 6 mice) survived after treatment with 150 mg/kg/day of compound on 1, 5, 9 day by shaking method treatment schedule for 45 days. Format: functional. The procedure, abridged: as §2
Series [16] concerns Mus musculus. In words: Antitumor activity at 300 mg/kg/day on a 1,7 day treatment schedule, qd against L1210 infected mice was expressed as increase in life span (ILS). The series is classed as functional. An outline of the steps: as §1
Series [17] relates to Mus musculus. The experiment in a line: Antitumor activity at 300 mg/Kg/day on a 1 day treatment schedule, qd against L1210 infected mice was expressed as increase in life span (ILS). The series is classed as functional. Particulars: L1210, 24 h. An outline of the steps: as §1
For series [18], the system named is Mus musculus. In words: Number of mice (out of 6 mice) survived after treatment with 300 mg/kg/day of compound on a 1 day treatment schedule for 45 days. The series is classed as functional. The procedure, abridged: as §1
Series [19] deals with Mus musculus. In words: Number of mice (out of 6 mice) survived after treatment with 300 mg/kg/day of compound on a 1,7 day treatment schedule for 45 days. The series is classed as functional. The procedure, abridged: as §1
Series [20] deals with Mus musculus. The experiment in a line: Antitumor activity at 200 mg/kg/day on a 1 day treatment schedule, qd against L1210 infected mice by sonication method was expressed as increase in life span (ILS). Format: functional. Particulars: L1210, 24 h. The procedure, abridged:
as §3

Series [21] deals with Mus musculus. The experiment in a line: Antitumor activity at 200 mg/kg/day on a 1 day treatment schedule, qd against L1210 infected mice by shaking method was expressed as increase in life span (ILS). The series is classed as functional. Particulars: L1210, 24 h. An outline of the steps: as §2
In series [22] the test system is Mus musculus. The experiment in a line: Antitumor activity at 300 mg/kg/day on a 1,7 day treatment schedule, qd against L1210 infected mice by shaking method was expressed as increase in life span (ILS). The series is classed as functional. An outline of the steps: as §2

One may read the ILS as the gain in survival time of treated over control animals, in per cent. As to `CCCCCCCCCCCCCCCC(=O)OC(COCCCCCCCCCCCC)COP(=O)([O-])OP(=O)([O-])OC[C@H]1OC(n2ccc(N)nc2=O)[C@@H](O)[C@@H]1O.[Na+].[Na+]` (stereo not given in full), the figures for the No. of mice in series [1], in series [3] and in [7] were 3, 0 and 0, respectively. Besides, in series [2], the solubility is over 131 mM. In addition, the ILS at 200 mg/kg/day amounted to 128% in [4] and 286% in [5]. In addition, in series [6], the ILS at 150 mg/kg/day was over 313%.
Consider `CCCCCCCCCCCCCCCCOCC(COP(=O)([O-])OP(=O)([O-])OC[C@H]1OC(n2ccc(N)nc2=O)[C@@H](O)[C@@H]1O)OC(=O)CCCCCCCCCCCCC.[Na+].[Na+]` (stereo not given in full), for which the No. of mice amounted to 1 in series [8], 3 in series [9], 4 in series [11] and 5 in series [15]. The figures for the ILS at 300 mg/kg/day in series [10] and in series [13] were 258% and over 464%, respectively. The solubility in [2] was over 107 mM. For the same compound, the ILS at 150 mg/kg/day in [12] and in [14] was over 463% in each case.
For `CCCCCCCCCCCCCCCCOCC(COP(=O)([O-])OP(=O)([O-])OC[C@H]1OC(n2ccc(N)nc2=O)[C@@H](O)[C@@H]1O)OC(=O)CCCCCCCCCCC.[Na+].[Na+]` (stereo not given in full), the values for the ILS at 300 mg/kg/day in series [16] and in series [17] were over 350% and 119%, respectively. Also, the No. of mice is 5 in [1], 0 in [18] and 3 in [7]. The solubility in series [2] is over 132 mM. The compound further displayed an increase in lifespan (ILS) at 150 mg/kg/day in [6] of over 463%.
For the compound `CCCCCCCCCCCCCC(=O)OC(COCCCCCCCCCCCC)COP(=O)([O-])OP(=O)([O-])OC[C@H]1OC(n2ccc(N)nc2=O)[C@@H](O)[C@@H]1O.[Na+].[Na+]` (stereo not given in full), the No. of mice in series [1] came out at 3; in series [3] it was 0. Moreover, in series [2], the solubility was over 146 mM. Moreover, the ILS at 200 mg/kg/day in series [4] was determined as 69%. The ILS at 150 mg/kg/day in [6] is over 394%.
Regarding `CCCCCCCCCCCCCCCC(=O)OC(COCCCCCCCCCCCCCC)COP(=O)([O-])OP(=O)([O-])OC[C@H]1OC(n2ccc(N)nc2=O)[C@@H](O)[C@@H]1O.[Na+].[Na+]` (stereo not given in full), the No. of mice was 1 in series [19]; 3 and 5 in series [1]; 2 and 1 in [3]; 4 and 2 in series [18]. The ILS at 200 mg/kg/day turned out to be 206% in series [20] and 275% in [21]. Moreover, the ILS at 300 mg/kg/day was over 543% in [10], over 206% in series [13] and 107% in series [22]. In addition, the solubility in series [2] is over 43 mM. The ILS at 150 mg/kg/day in series [12] was over 350%; in [14] it was over 463%.
Consider `CCCCCCCCCCCCCCCCOCC(COP(=O)([O-])OP(=O)([O-])OC[C@H]1OC(n2ccc(N)nc2=O)[C@@H](O)[C@@H]1O)OC(=O)CCCCCCCCCCCCCCC.[Na+].[Na+]` (stereo not given in full), for which the No. of mice in series [1] and in series [3] was 3 each time. Further, the solubility in [2] is 0.13 mM. The compound also gave an ILS at 200 mg/kg/day in [4] of over 250%. The compound also registered an ILS at 150 mg/kg/day in series [6] of 306%.
Take `CCCCCCCCCCCCCCOCC(COP(=O)([O-])OP(=O)([O-])OC[C@H]1OC(n2ccc(N)nc2=O)[C@@H](O)[C@@H]1O)OC(=O)CCCCCCCCCCCCC.[Na+].[Na+]` (stereo not given in full): the No. of mice in [1] worked out at 1; in series [18] it was 0. For the same compound, the solubility in series [2] was over 121 mM. The same compound showed an ILS at 300 mg/kg/day in series [17] of 178%. In [6], this compound showed an ILS at 150 mg/kg/day of 125%.
